According to ChEMBL document CHEMBL1156701, “Synthesis, potent anti-staphylococcal activity and QSARs of some novel 2-anilinobenzazoles” (2008):
Values after ≈ are worked out from the molar mass of the structure shown.

Key:
[1] = system: Staphylococcus aureus; assay: Antibacterial activity against methicillin-resistant Staphylococcus aureus ATCC 43300 after 18 hrs by macro broth dilution assay; type: functional; settings: for MIC: Staphylococcus aureus, ATCC 43300, 18 h
How it was run: (§1)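 Compounds dissolved in 50% DMSO–water at 400 (stock); fourfold dilution with medium and inoculum gives 100 top concentration in first tube (12.5% DMSO, not scored). Inoculum: 4–5 colonies from overnight Tryptic Soy Agar in saline to 0.5 McFarland, diluted 1:100 in MHB (10⁶ CFU/ml); 1 mL added to 1 mL compound dilution in MHB. 35 °C, 18 h; MIC read. Agar diffusion pre-screen first.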

[2] = system: Staphylococcus aureus; assay: Antibacterial activity against Staphylococcus aureus ATCC 25923 after 18 hrs by macro broth dilution assay; type: functional; settings: for MIC: Staphylococcus aureus, ATCC 25923, 18 h; how it was run: as §1

SMILES | MIC [1] | log(1/C) [2] | MIC [2] | log(1/C) [1]
Fc1cccc(Nc2nc3cc(Cl)ccc3[nH]2)c1 | 6.25 µg/mL (≈ 23.9 µM) | 4.62 | 6.25 µg/mL (≈ 23.9 µM) | –
Fc1ccc(Nc2nc3cc(Cl)ccc3[nH]2)c(F)c1 | 6.25 µg/mL (≈ 22.3 µM) | 4.35 | 12.5 µg/mL (≈ 44.7 µM) | 4.65
FC(F)(F)c1cccc(Nc2nc3cc(Cl)ccc3[nH]2)c1 | 1.56 µg/mL (≈ 5 µM) | 5.9 | 0.39 µg/mL (≈ 1.25 µM) | 5.3
[N-]=[N+]=Nc1ccc(Nc2nc3cc(Cl)ccc3[nH]2)cc1 | 6.25 µg/mL (≈ 22 µM) | 4.96 | 3.12 µg/mL (≈ 11 µM) | 4.66
Clc1ccc2[nH]c(Nc3ccc(Br)cc3)nc2c1 | 0.78 µg/mL (≈ 2.42 µM) | 5.31 | 1.56 µg/mL (≈ 4.84 µM) | 5.62
COc1ccc(Nc2nc3cc(Cl)ccc3[nH]2)cc1 | 50 µg/mL (≈ 183 µM) | 3.74 | 50 µg/mL (≈ 183 µM) | –
Fc1ccc(Nc2nc3cc(Cl)ccc3[nH]2)cc1Cl | 1.56 µg/mL (≈ 5.27 µM) | 5.28 | 1.56 µg/mL (≈ 5.27 µM) | –
FC(F)(F)c1cc(Nc2nc3cc(Cl)ccc3[nH]2)ccc1Cl | 0.39 µg/mL (≈ 1.13 µM) | 5.95 | 0.39 µg/mL (≈ 1.13 µM) | –
Clc1ccc(Nc2nc3cc(Cl)ccc3[nH]2)cc1 | 1.56 µg/mL (≈ 5.61 µM) | 4.95 | 3.12 µg/mL (≈ 11.2 µM) | 5.25
Clc1ccc2[nH]c(Nc3ccc(Cl)c(Cl)c3)nc2c1 | 0.39 µg/mL (≈ 1.25 µM) | 5.9 | 0.39 µg/mL (≈ 1.25 µM) | –
Clc1ccc(Nc2nc3cc(Cl)ccc3[nH]2)c(Cl)c1 | 0.39 µg/mL (≈ 1.25 µM) | 5.9 | 0.39 µg/mL (≈ 1.25 µM) | –
FC(F)(F)c1ccc(Cl)c(Nc2nc3cc(Cl)ccc3[nH]2)c1 | 0.78 µg/mL (≈ 2.25 µM) | 5.65 | 0.78 µg/mL (≈ 2.25 µM) | –
Clc1ccc(Oc2ccccc2Nc2nc3cc(Cl)ccc3[nH]2)cc1 | 1.56 µg/mL (≈ 4.21 µM) | 5.38 | 1.56 µg/mL (≈ 4.21 µM) | –
Fc1ccc2[nH]c(Nc3ccc(Cl)c(Cl)c3)nc2c1 | 1.56 µg/mL (≈ 5.27 µM) | 5.28 | 1.56 µg/mL (≈ 5.27 µM) | –
Clc1ccc(Nc2nc3cc(Br)ccc3[nH]2)cc1Cl | 0.19 µg/mL (≈ 0.532 µM) | 6.55 | 0.095 µg/mL (≈ 0.266 µM) | 6.28
O=[N+]([O-])c1ccc2[nH]c(Nc3ccc(Cl)c(Cl)c3)nc2c1 | 1.56 µg/mL (≈ 4.83 µM) | 5.62 | 0.78 µg/mL (≈ 2.41 µM) | 5.32
Clc1ccc(Nc2nc3cc(Cl)c(Cl)cc3[nH]2)cc1 | 0.39 µg/mL (≈ 1.25 µM) | 5.9 | 0.39 µg/mL (≈ 1.25 µM) | –

SMILES | MIC [1] | log(1/C) [2] | MIC [2] | log(1/C) [1]
O=[N+]([O-])c1ccc2[nH]c(Nc3ccc(Cl)cc3)nc2c1 | 1.56 µg/mL (≈ 5.4 µM) | 5.27 | 1.56 µg/mL (≈ 5.4 µM) | –
Cc1cc2[nH]c(Nc3ccc(Cl)c(Cl)c3)nc2cc1Cl | 0.39 µg/mL (≈ 1.19 µM) | 5.92 | 0.39 µg/mL (≈ 1.19 µM) | –
FC(F)(F)c1ccc2[nH]c(Nc3ccc(Cl)c(Cl)c3)nc2c1 | 0.19 µg/mL (≈ 0.549 µM) | 6.26 | 0.19 µg/mL (≈ 0.549 µM) | –
N#Cc1ccc2[nH]c(Nc3ccc(Cl)c(Cl)c3)nc2c1 | 1.56 µg/mL (≈ 5.15 µM) | 5.28 | 1.56 µg/mL (≈ 5.15 µM) | –
COC(=O)c1ccc2[nH]c(Nc3ccc(Cl)c(Cl)c3)nc2c1 | 0.78 µg/mL (≈ 2.32 µM) | 5.34 | 1.56 µg/mL (≈ 4.64 µM) | 5.64
Nc1ccc2[nH]c(Nc3ccc(Cl)c(Cl)c3)nc2c1 | 50 µg/mL (≈ 171 µM) | 4.07 | 25 µg/mL (≈ 85.3 µM) | 3.77
FC(F)(F)c1ccc(Nc2nc3cc(Cl)ccc3[nH]2)cc1 | 0.39 µg/mL (≈ 1.25 µM) | 5.9 | 0.39 µg/mL (≈ 1.25 µM) | –
Fc1ccc(Nc2nc3cc(Cl)ccc3[nH]2)cc1 | 12.5 µg/mL (≈ 47.8 µM) | 4.92 | 3.12 µg/mL (≈ 11.9 µM) | 4.32
Clc1ccc(Nc2nc3ccccc3[nH]2)cc1Cl | 6.25 µg/mL (≈ 22.5 µM) | 4.95 | 3.12 µg/mL (≈ 11.2 µM) | 4.65
FC(F)(F)Oc1ccc(Nc2nc3cc(Cl)ccc3[nH]2)cc1 | 0.78 µg/mL (≈ 2.38 µM) | 5.62 | 0.78 µg/mL (≈ 2.38 µM) | –
Fc1cc(F)cc(Nc2nc3cc(Cl)ccc3[nH]2)c1 | 1.56 µg/mL (≈ 5.58 µM) | 5.25 | 1.56 µg/mL (≈ 5.58 µM) | –
Clc1cc(Cl)cc(Nc2nc3cc(Cl)ccc3[nH]2)c1 | 0.39 µg/mL (≈ 1.25 µM) | 5.9 | 0.39 µg/mL (≈ 1.25 µM) | –
Clc1ccc(Nc2nc3cc(Cl)c(Cl)cc3[nH]2)cc1Cl | 0.39 µg/mL (≈ 1.12 µM) | 5.95 | 0.39 µg/mL (≈ 1.12 µM) | –
Clc1ccc(Nc2nc3cc(I)ccc3[nH]2)cc1Cl | 0.78 µg/mL (≈ 1.93 µM) | 5.71 | 0.78 µg/mL (≈ 1.93 µM) | –
CC1(C)S[C@@H]2[C@H](NC(=O)[C@H](N)c3ccccc3)C(=O)N2[C@H]1C(=O)O [AMPICILLIN] | 25 µg/mL (≈ 71.5 µM) | – | 0.78 µg/mL (≈ 2.23 µM) | –
CC1(C)S[C@@H]2[C@H](NC(=O)[C@H](N)c3ccccc3)C(=O)N2[C@H]1C(=O)OCOC(=O)[C@@H]1N2C(=O)C[C@H]2S(=O)(=O)C1(C)C [SULTAMICILLIN] | 25 µg/mL (≈ 42 µM) | – | 0.78 µg/mL (≈ 1.31 µM) | –
